The record followed here is ChEMBL document CHEMBL1157645, “Synthesis of 2-(thienyl-2-yl or -3-yl)-4-furyl-6-aryl pyridine derivatives and evaluation of their topoisomerase I and II inhibitory activity, cytotoxicity, and structure-activity relationship” (Bioorg Med Chem, 2010).

Experiment [1] addresses T1, DNA topoisomerase 1 (Homo sapiens) (UniProt P11387).
T1 sequence (whole entry): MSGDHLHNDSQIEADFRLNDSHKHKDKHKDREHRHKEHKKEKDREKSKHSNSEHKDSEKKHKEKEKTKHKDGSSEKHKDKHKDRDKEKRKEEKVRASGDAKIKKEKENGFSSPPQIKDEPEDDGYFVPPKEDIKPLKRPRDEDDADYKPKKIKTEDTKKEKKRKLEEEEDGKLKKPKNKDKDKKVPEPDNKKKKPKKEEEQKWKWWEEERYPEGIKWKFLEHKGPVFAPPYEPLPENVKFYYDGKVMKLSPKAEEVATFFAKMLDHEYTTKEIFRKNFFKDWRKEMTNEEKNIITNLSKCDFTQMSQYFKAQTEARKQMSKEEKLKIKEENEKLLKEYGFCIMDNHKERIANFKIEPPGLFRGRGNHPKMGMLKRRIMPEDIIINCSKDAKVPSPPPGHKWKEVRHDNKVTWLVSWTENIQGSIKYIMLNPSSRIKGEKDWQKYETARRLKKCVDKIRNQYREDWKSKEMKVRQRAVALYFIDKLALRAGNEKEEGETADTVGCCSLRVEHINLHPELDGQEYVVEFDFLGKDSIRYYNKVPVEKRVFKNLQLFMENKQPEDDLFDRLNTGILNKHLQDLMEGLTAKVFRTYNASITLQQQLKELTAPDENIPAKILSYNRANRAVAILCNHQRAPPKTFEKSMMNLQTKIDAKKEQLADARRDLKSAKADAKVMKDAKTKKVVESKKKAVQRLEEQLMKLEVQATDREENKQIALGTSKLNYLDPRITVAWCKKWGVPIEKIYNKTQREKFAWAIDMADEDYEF
The experiment is described as follows: Inhibition of human recombinant topoisomerase 1 assessed as inhibition of relaxation of supercoiled pBR322 DNA at 20 uM by agarose gel electrophoresis. In short, it runs like this: (§1)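 100 ng pBR322 DNA was incubated with 0.4 units of recombinant human topo I, with or without compound (DMSO stocks at 20 mM), for 30 min at 37 °C in 10 mM Tris–HCl pH 7.9, 150 mM NaCl, 0.1% BSA, 1 mM spermidine and 5% glycerol. The reaction was stopped with sarkosyl/bromophenol blue/glycerol and run on 1% agarose in TAE at 15 V for 7 h. Relaxation was read from ethidium bromide staining.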

A further experiment has as its system HeLa. The experiment can be described thus: Cytotoxicity against human HeLa cells in presence of 10% fetal bovine serum. Format: functional, cell-based. A digest of the protocol:
(§2)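 Cells cultured per supplier's instructions and seeded at 2–4 × 10⁴ cells per well. On day 2 the medium was replaced with medium containing graded compound concentrations. On day 4 cell counting kit-8 was added for a further 4 h, and absorbance was read at 450 nm. Values are 50% inhibitory concentrations, given as mean from three experiments run in triplicate.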

For the next experiment, the system named is MCF7. The experiment can be described thus: Cytotoxicity against human MCF7 cells in presence of 10% fetal bovine serum. Format: functional. A digest of the protocol:
as §2

The subject of another experiment is K562. The experiment is described as follows: Cytotoxicity against human K562 cells in presence of 10% fetal bovine serum. The format is functional, cell-based. In short, it runs like this: as §2
Experiment [2] deals with T1, DNA topoisomerase 1 (Homo sapiens). The experiment can be described thus: Inhibition of human recombinant topoisomerase 1 assessed as inhibition of relaxation of supercoiled pBR322 DNA at 100 uM by agarose gel electrophoresis. A digest of the protocol: as §1
The test system of a further experiment is DU-145. The experiment can be described thus: Cytotoxicity against human DU145 cells in presence of 10% fetal bovine serum. Format: functional, cell-based. A digest of the protocol:
as §2

For experiment [3], the target named is DNA topoisomerase 2-alpha (Homo sapiens) (UniProt P11388). The experiment is described as follows: Inhibition of human recombinant DNA topoisomerase 2 assessed as inhibition of relaxation of supercoiled pBR322 DNA at 20 uM by agarose gel electrophoresis. In short, it runs like this:
(§3)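 pBR322 DNA was incubated with two units of human topo IIα, with or without compound (DMSO stocks at 20 mM), in 10 mM Tris–HCl pH 7.9 with 50 mM NaCl, 5 mM MgCl₂, 1 mM EDTA, 1 mM ATP and BSA, for 30 min at 30 °C. The reaction was stopped with EDTA and run on 1% agarose in TAE at 25 V for 4 h. Gels were stained with ethidium bromide, and supercoiled DNA was quantified under UV.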

For experiment [4] the target is unchanged. The experiment is described as follows: Inhibition of human recombinant DNA topoisomerase 2 assessed as inhibition of relaxation of supercoiled pBR322 DNA at 100 uM by agarose gel electrophoresis. In short, it runs like this: as §3
The next experiment relates to HCT-15. The experiment can be described thus: Cytotoxicity against human HCT15 cells in presence of 10% fetal bovine serum. The format is functional, cell-based. In short, it runs like this: as §2

SMILES strings stand for the structures. pIC50: −log10 of the molar value.

DNA topoisomerase 2-alpha (Homo sapiens), sequence (P11388 whole entry): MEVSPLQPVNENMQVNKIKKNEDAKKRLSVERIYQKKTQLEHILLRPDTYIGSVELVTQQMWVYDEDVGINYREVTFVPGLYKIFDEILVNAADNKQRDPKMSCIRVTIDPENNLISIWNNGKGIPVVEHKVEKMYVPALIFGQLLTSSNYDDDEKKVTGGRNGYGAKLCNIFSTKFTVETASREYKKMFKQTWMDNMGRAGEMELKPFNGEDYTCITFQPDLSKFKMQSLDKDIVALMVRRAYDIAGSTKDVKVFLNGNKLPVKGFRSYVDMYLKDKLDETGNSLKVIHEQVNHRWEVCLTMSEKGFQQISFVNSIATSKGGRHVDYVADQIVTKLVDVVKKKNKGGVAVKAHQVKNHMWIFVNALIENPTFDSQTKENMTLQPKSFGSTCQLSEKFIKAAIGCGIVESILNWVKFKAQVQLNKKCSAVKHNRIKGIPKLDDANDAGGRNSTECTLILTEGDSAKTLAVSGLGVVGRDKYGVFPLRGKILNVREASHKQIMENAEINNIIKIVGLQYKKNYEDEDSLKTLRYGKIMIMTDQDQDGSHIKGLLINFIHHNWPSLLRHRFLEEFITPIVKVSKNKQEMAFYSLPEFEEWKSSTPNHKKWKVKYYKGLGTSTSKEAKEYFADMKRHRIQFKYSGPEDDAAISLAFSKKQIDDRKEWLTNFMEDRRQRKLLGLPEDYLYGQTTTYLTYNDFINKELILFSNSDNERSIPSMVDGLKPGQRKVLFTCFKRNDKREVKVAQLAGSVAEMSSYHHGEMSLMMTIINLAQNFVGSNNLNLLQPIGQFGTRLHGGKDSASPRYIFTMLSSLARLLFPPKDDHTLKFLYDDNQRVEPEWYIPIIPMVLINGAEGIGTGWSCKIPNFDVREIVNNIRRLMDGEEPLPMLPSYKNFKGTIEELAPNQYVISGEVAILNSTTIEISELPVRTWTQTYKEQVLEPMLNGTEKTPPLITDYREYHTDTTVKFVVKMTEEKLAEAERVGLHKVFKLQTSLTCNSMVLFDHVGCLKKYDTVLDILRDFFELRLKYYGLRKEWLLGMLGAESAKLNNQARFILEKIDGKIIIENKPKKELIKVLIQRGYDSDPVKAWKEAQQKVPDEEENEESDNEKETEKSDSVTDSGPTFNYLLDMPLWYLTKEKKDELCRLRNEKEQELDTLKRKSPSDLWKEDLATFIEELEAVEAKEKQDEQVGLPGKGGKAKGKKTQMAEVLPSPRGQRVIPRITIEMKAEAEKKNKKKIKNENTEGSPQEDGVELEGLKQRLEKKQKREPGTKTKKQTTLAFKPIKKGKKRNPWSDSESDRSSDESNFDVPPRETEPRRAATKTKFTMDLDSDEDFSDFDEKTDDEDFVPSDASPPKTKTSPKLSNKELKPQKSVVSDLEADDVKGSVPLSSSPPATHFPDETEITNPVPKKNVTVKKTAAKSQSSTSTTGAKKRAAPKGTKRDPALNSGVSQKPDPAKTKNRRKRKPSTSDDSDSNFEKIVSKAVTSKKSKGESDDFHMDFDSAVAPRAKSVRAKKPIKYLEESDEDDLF

By inhibition is commonly meant how much of the control response was suppressed. The pIC50 is the negative decadic logarithm of the IC50, by convention in mol/L. By IC50 is commonly meant the midpoint of a concentration-inhibition curve. For `Clc1ccc(-c2cc(-c3cccs3)nc(-c3ccccc3Cl)c2)o1`, the inhibition turned out to be 8% in [1], 41.3% in experiment [2], 15.4% in experiment [3] and 35% in [4]. In addition, the pIC50 with HeLa was 4.73; in the experiment with K562, 4.76; in the experiment on DU-145, 4.77; in the experiment with HCT-15, 5.21. For the same molecule, the IC50 with MCF7 is 1.93 µM.

In the case of `Clc1cccc(-c2cc(-c3ccc(Cl)o3)cc(-c3cccs3)n2)c1`, the inhibition in experiment [1] is 8.5%; in experiment [2], 42%; in experiment [3], 32.7%; in experiment [4] it was 44.7%. The pIC50 is 4.89 in the experiment on HeLa, 4.70 in the experiment with K562, 4.74 with DU-145 and 4.81 with HCT-15. Moreover, the IC50 in the experiment on MCF7 was 2.86 µM.

`Clc1ccc(-c2cc(-c3ccc(Cl)o3)cc(-c3ccsc3)n2)cc1`: the inhibition in experiment [1] turned out to be 5.2%; in experiment [2], 29.8%; in [3], 65.7%; in [4], 75.9%. Further, the pIC50 in the experiment on HeLa is 5.08; in the experiment on K562, 4.73; in the experiment on DU-145 it was 4.71; in the experiment on HCT-15, 5.28. The IC50 with MCF7 was determined as 1.77 µM.
